Assay results published in ChEMBL document CHEMBL4118033, “Total Synthesis, Configuration Assignment, and Cytotoxic Activity Evaluation of Protulactone A” (J Nat Prod, 2017).
Activity calls are given as the source filed them.

What was measured:
Assay type in all cases: functional, cell-based
MCF7 = assay: Antiproliferative activity against human MCF7 cells at 10 uM incubated for 48 hrs by sulforhodamine B assay
Outline: (§1)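 Run by the NCI Developmental Therapeutics Program (Division of Cancer Treatment and Diagnosis) as part of the NCI60 human tumour cell line panel screen. Each compound was tested at a single dose of 10 μM. Results are reported as one-dose mean graphs.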

SF-539 = assay: Antiproliferative activity against human SF539 cells at 10 uM incubated for 48 hrs by sulforhodamine B assay; outline: as §1
MOLT-4 = assay: Antiproliferative activity against human MOLT4 cells at 10 uM incubated for 48 hrs by sulforhodamine B assay; outline: as §1
OVCAR-8 = assay: Antiproliferative activity against human OVCAR8 cells at 10 uM incubated for 48 hrs by sulforhodamine B assay; outline: as §1
786-0 = assay: Antiproliferative activity against human 786-0 cells at 10 uM incubated for 48 hrs by sulforhodamine B assay; outline: as §1
SK-MEL-28 = assay: Antiproliferative activity against human SK-MEL-28 cells at 10 uM incubated for 48 hrs by sulforhodamine B assay; outline: as §1
PC-3 = assay: Antiproliferative activity against human PC3 cells at 10 uM incubated for 48 hrs by sulforhodamine B assay; outline: as §1
SK-OV-3 = assay: Antiproliferative activity against human SKOV3 cells at 10 uM incubated for 48 hrs by sulforhodamine B assay; outline: as §1
HOP-92 = assay: Antiproliferative activity against human HOP92 cells at 10 uM incubated for 48 hrs by sulforhodamine B assay; outline: as §1
HCT-116 = assay: Antiproliferative activity against human HCT116 cells at 10 uM incubated for 48 hrs by sulforhodamine B assay; outline: as §1
Hs-578T = assay: Antiproliferative activity against human Hs 578T cells at 10 uM incubated for 48 hrs by sulforhodamine B assay; outline: as §1
TK-10 = assay: Antiproliferative activity against human TK10 cells at 10 uM incubated for 48 hrs by sulforhodamine B assay
Outline: (§2)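 Run by the NCI Developmental Therapeutics Program (Division of Cancer Treatment and Diagnosis) as part of the NCI60 human tumour cell line panel. Each compound was tested in vitro at a single dose of 10 μM, and the data are reported as one-dose mean graphs across the panel.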

HOP-62 = assay: Antiproliferative activity against human HOP62 cells at 10 uM incubated for 48 hrs by sulforhodamine B assay; outline: as §1
M14 = assay: Antiproliferative activity against human M14 cells at 10 uM incubated for 48 hrs by sulforhodamine B assay; outline: as §1
NCI-H460 = assay: Antiproliferative activity against human NCI-H460 cells at 10 uM incubated for 48 hrs by sulforhodamine B assay; outline: as §1
T47D = assay: Antiproliferative activity against human T47D cells at 10 uM incubated for 48 hrs by sulforhodamine B assay; outline: as §2
LOX IMVI = assay: Antiproliferative activity against human LOXIMVI cells at 10 uM incubated for 48 hrs by sulforhodamine B assay; outline: as §1
NCI-H226 = assay: Antiproliferative activity against human NCI-H226 cells at 10 uM incubated for 48 hrs by sulforhodamine B assay; outline: as §1
NCI-H522 = assay: Antiproliferative activity against human NCI-H522 cells at 10 uM incubated for 48 hrs by sulforhodamine B assay; outline: as §1
OVCAR-4 = assay: Antiproliferative activity against human OVCAR4 cells at 10 uM incubated for 48 hrs by sulforhodamine B assay; outline: as §1
RXF 393 = assay: Antiproliferative activity against human RXF393 cells at 10 uM incubated for 48 hrs by sulforhodamine B assay; outline: as §1
HCC 2998 = assay: Antiproliferative activity against human HCC2998 cells at 10 uM incubated for 48 hrs by sulforhodamine B assay; outline: as §1
EKVX = assay: Antiproliferative activity against human EKVX cells at 10 uM incubated for 48 hrs by sulforhodamine B assay; outline: as §1
SN12C = assay: Antiproliferative activity against human SN12C cells at 10 uM incubated for 48 hrs by sulforhodamine B assay; outline: as §1
IGROV-1 = assay: Antiproliferative activity against human IGROV1 cells at 10 uM incubated for 48 hrs by sulforhodamine B assay; outline: as §1
DU-145 = assay: Antiproliferative activity against human DU145 cells at 10 uM incubated for 48 hrs by sulforhodamine B assay; outline: as §1
A498 = assay: Antiproliferative activity against human A498 cells at 10 uM incubated for 48 hrs by sulforhodamine B assay; outline: as §1
NCI-H23 = assay: Antiproliferative activity against human NCI-H23 cells at 10 uM incubated for 48 hrs by sulforhodamine B assay; outline: as §1
UACC-62 = assay: Antiproliferative activity against human UACC62 cells at 10 uM incubated for 48 hrs by sulforhodamine B assay; outline: as §2
SR = assay: Antiproliferative activity against human SR cells at 10 uM incubated for 48 hrs by sulforhodamine B assay; outline: as §2
UACC-257 = assay: Antiproliferative activity against human UACC257 cells at 10 uM incubated for 48 hrs by sulforhodamine B assay; outline: as §2
U-251 = assay: Antiproliferative activity against human U251 cells at 10 uM incubated for 48 hrs by sulforhodamine B assay; outline: as §2
SK-MEL-2 = assay: Antiproliferative activity against human SK-MEL-2 cells at 10 uM incubated for 48 hrs by sulforhodamine B assay; outline: as §1
OVCAR-5 = assay: Antiproliferative activity against human OVCAR5 cells at 10 uM incubated for 48 hrs by sulforhodamine B assay; outline: as §1
KM12 = assay: Antiproliferative activity against human KM12 cells at 10 uM incubated for 48 hrs by sulforhodamine B assay; outline: as §1
A549 = assay: Antiproliferative activity against human A549/ATCC cells at 10 uM incubated for 48 hrs by sulforhodamine B assay; outline: as §1
UO-31 = assay: Antiproliferative activity against human UO31 cells at 10 uM incubated for 48 hrs by sulforhodamine B assay; outline: as §2
SW-620 = assay: Antiproliferative activity against human SW620 cells at 10 uM incubated for 48 hrs by sulforhodamine B assay; outline: as §2
RPMI-8226 = assay: Antiproliferative activity against human RPMI8226 cells at 10 uM incubated for 48 hrs by sulforhodamine B assay; outline: as §1
SNB-75 = assay: Antiproliferative activity against human SNB75 cells at 10 uM incubated for 48 hrs by sulforhodamine B assay; outline: as §2
OVCAR-3 = assay: Antiproliferative activity against human OVCAR3 cells at 10 uM incubated for 48 hrs by sulforhodamine B assay; outline: as §1
MDA-MB-468 = assay: Antiproliferative activity against human MDA-MB-468 cells at 10 uM incubated for 48 hrs by sulforhodamine B assay; outline: as §1
SF-268 = assay: Antiproliferative activity against human SF268 cells at 10 uM incubated for 48 hrs by sulforhodamine B assay; outline: as §1
HCT-15 = assay: Antiproliferative activity against human HCT15 cells at 10 uM incubated for 48 hrs by sulforhodamine B assay; outline: as §1
SNB-19 = assay: Antiproliferative activity against human SNB19 cells at 10 uM incubated for 48 hrs by sulforhodamine B assay; outline: as §1
ACHN = assay: Antiproliferative activity against human ACHN cells at 10 uM incubated for 48 hrs by sulforhodamine B assay; outline: as §1

Measured: Activity

CC(=O)O[C@@H](C)[C@H]1O[C@H]2CC(=O)O[C@H]2[C@@H]1O
inactive: MCF7 | SF-539 | MOLT-4 | OVCAR-8 | 786-0 | SK-MEL-28 | PC-3 | SK-OV-3 | HOP-92 | HCT-116 | Hs-578T | TK-10 | HOP-62 | M14 | NCI-H460 | T47D | LOX IMVI | NCI-H226 | NCI-H522 | OVCAR-4 | RXF 393 | HCC 2998 | EKVX | SN12C | IGROV-1 | DU-145 | A498 | NCI-H23 | UACC-62 | SR | UACC-257 | U-251 | SK-MEL-2 | OVCAR-5 | KM12 | A549 | UO-31 | SW-620 | RPMI-8226 | SNB-75 | OVCAR-3 | MDA-MB-468 | SF-268 | HCT-15 | SNB-19 | ACHN

CC(=O)O[C@@H](C)[C@@H]1O[C@@H]2CC(=O)O[C@@H]2[C@H]1O
inactive: MCF7 | SF-539 | MOLT-4 | OVCAR-8 | 786-0 | SK-MEL-28 | PC-3 | SK-OV-3 | HOP-92 | HCT-116 | Hs-578T | TK-10 | HOP-62 | M14 | NCI-H460 | T47D | LOX IMVI | NCI-H226 | NCI-H522 | OVCAR-4 | RXF 393 | HCC 2998 | EKVX | SN12C | IGROV-1 | DU-145 | A498 | NCI-H23 | UACC-62 | SR | UACC-257 | U-251 | SK-MEL-2 | OVCAR-5 | KM12 | A549 | UO-31 | SW-620 | RPMI-8226 | SNB-75 | OVCAR-3 | MDA-MB-468 | SF-268 | HCT-15 | SNB-19 | ACHN
